In PubChem BioAssay AID588702 (Broad Institute, 2011):
The source made the active and inactive calls.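 The calls were made as follows: active = marked loss of luminescence, read as toxicity to breast epithelial cells carrying a control GFP hairpin; inactive = the rest.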

System: not listed separately
Test: cytotoxicity in HMLE control cells, dose response, counter-screen for breast cancer stem cell project, cell-based, CellTiter-Glo luminescence, dry powder samples (AID 588702)
Conditions: HMLE_shGFP viability, CellTiter-Glo luminescence, 72 h
In short: (§1)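 Test system – HMLE mammary epithelial cells expressing shGFP, toxicity counterscreen line · Amount – 1000 HMLE_shGFP cells per well · Doses – compound delivered to wells by pin transfer · Incubation – 24 h attachment, 72 h compound exposure · Signal – CellTiter-Glo luminescence · Control set – DMSO-only wells · Medium – serum-free screening medium for cell seeding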

Q: With `O=C(COc1c(Cl)cc(Cl)cc1Cl)N/N=C/c1ccc[nH]1` as the compound, how does the outcome read?
A: inactive

Q: Which outcome does the source give for `O=C(COc1ccc(Cl)cc1Cl)N/N=C/c1cnc[nH]1` here?
A: inactive

System: HMLE_shGFP viability, CellTiter-Glo luminescence, 72 h
Test: as above
Conditions: not given
In short: as §1

Q: Which AC50 does the source give for `O=C(N/N=C/c1ccc[nH]1)c1cc2ccccc2o1` here?
A: 378 µM

Q: For `Cc1cc(Cl)ccc1OCC(=O)N/N=C/c1ccc[nH]1`, which AC50 is on record?
A: 29.9 µM

Q: For `O=C(COc1cc(Cl)ccc1Cl)N/N=C/c1ccc[nH]1`, which AC50 is on record?
A: 11.4 µM

Q: Which AC50 does the source give for `CC(C)(C)c1ccc2c(c1)OC(C(=O)N/N=C/c1ccc[nH]1)CO2` (configuration not stated) here?
A: 21.1 µM

Q: With `O=C(COc1ccc(Cl)cc1Cl)N/N=C/c1ccc[nH]1` as the compound, how does the AC50 read?
A: 51.4 µM
